The text below walks through data of ChEMBL document CHEMBL1127087, “Synthesis and structure-activity relationships of 3,5-disubstituted 4,5-dihydro-6H-imidazo[1,5-a][1,4]benzodiazepin-6-ones at diazepam-sensitive and diazepam-insensitive benzodiazepine receptors” (J Med Chem, 1993).

In assay [1] the target is GABA-A receptor; anion channel. The assay can be described thus: Displacement of [3H]flunitrazepam from diazepam-sensitive GABA-A benzodiazepine receptor of rat cortical membrane. The gist of the method:
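Washed rat cerebral cortex membranes (adult male Sprague-Dawley) in Tris-citrate pH 7.4 with NaCl. [3H]flunitrazepam at about 1 nM final, 2 h at 4 °C, then filtration. Six to eight inhibitor concentrations were used; IC50 came from a sigmoid fit. Three determinations, mean ± SEM.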
(In a radioligand displacement assay an active substance lowers the binding of a labelled ligand.)

Assay [2] can be described thus: Ratio between diazepam-insensitive (DI) site / diazepam-sensitive (DS) site. The gist of the method:
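Rat cerebellar membranes washed five times in 50 mM Tris-citrate pH 7.8 with NaCl. [3H]Ro 15-4513 at about 2 nM final, 60 min at 0–4 °C, then filtration. DS+DI binding was defined by Ro 15-1788 (10 μM) displacement and DI binding as the diazepam (10 μM)-insensitive part. 0.1 nM–1 μM inhibitor; Cheng-Prusoff Ki; duplicate assays, three experiments. Ratio is Ki DI/DS.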

Assay [3] concerns the target GABA-A receptor; anion channel. Kind of assay: […] from diazepam-insensitive GABA-A benzodiazepine receptor of rat cerebellar membrane.
The target of assay [4] is GABA-A receptor; anion channel. The assay can be described thus: […] from diazepam-sensitive GABA-A benzodiazepine receptor of rat cerebellar membrane.

In general, IC50 refers to the concentration needed to halve the response being measured. On to `CN1Cc2c(NC=O)ncn2-c2ccccc2C1=O`, for which the IC50 in assay [1] was > 1000 nM.

In assay [1], `CCOC(=O)c1ncn2c1CN(Cc1ccccc1)C(=O)c1c(Cl)cccc1-2` had an IC50 of 2.4 nM. Further, in assay [2], the Ratio stood at 51.

`CCCN1Cc2c(C(=O)OCC)ncn2-c2ccccc2C1=O` showed an IC50 in assay [1] of 238 nM.

For the molecule `CCOC(=O)Nc1ncn2c1CN(C)C(=O)c1ccccc1-2`, in assay [1], the IC50 is > 1000 nM.

For the molecule `CCOC(=O)c1ncn2c1CN(C)C(=O)c1ccccc1-2`, the Ratio in assay [2] stood at 165.

On to `CN1Cc2c(N=C=S)ncn2-c2ccccc2C1=O`, for which the IC50 in assay [1] was found to be 739 nM. In other words, the sub-micromolar range.

Consider `Cc1noc(-c2ncn3c2CN(Cc2ccccc2)C(=O)c2cc(Cl)ccc2-3)n1`, for which, in assay [1], the IC50 was determined as 338 nM. Besides, the Ratio in assay [2] turned out to be 1.3.

With `COC(=O)Nc1ncn2c1CN(C)C(=O)c1ccccc1-2`, the IC50 in assay [1] was > 1000 nM.

In the case of `CCOC(=O)c1ncn2c1CNC(=O)c1ccccc1-2`, the IC50 in assay [1] was determined as 164 nM.

Usually Ki stands for a measure of affinity in units of concentration, obtained from inhibition or displacement. Lower therefore signals tighter binding. With `CCOC(=O)c1ncn2c1CN(Cc1ccccc1)C(=O)c1cc(Cl)ccc1-2`, the Ki in assay [3] is 1.4 nM. In assay [1], this molecule came in with an IC50 of 37.8 nM. Moreover, in assay [2], the Ratio is 0.8.

Take `Cc1noc(-c2ncn3c2CN(Cc2ccccc2)C(=O)c2c(Cl)cccc2-3)n1`: the IC50 in assay [1] was 15.3 nM. Besides, the Ratio in assay [2] worked out at 101.

For the molecule `Cc1noc(-c2ncn3c2CN(Cc2ccccc2)C(=O)c2ccccc2-3)n1`, the IC50 in assay [3] was > 10000 nM; in assay [1], 34.3 nM.

`Cc1ccc(S(=O)(=O)c2ncn3c2CN(C)C(=O)c2ccccc2-3)cc1`: in assay [1], the IC50 was > 1000 nM.

On to `CCOC(=O)c1ncn2c1CN(Cc1ccc(OC)cc1OC)C(=O)c1ccccc1-2`, for which the values for the Ki in assay [4] and in assay [3] were 5.4 nM and 127 nM, respectively. In assay [1], this molecule registered an IC50 of 23.2 nM. The Ratio in assay [2] amounted to 24.

As for `CCOC(=O)c1ncn2c1CN(Cc1ccccc1)C(=O)c1ccccc1-2`, the IC50 in assay [1] was determined as 9.3 nM. Moreover, the Ratio in assay [2] is 75.

With `CCOC(=O)c1ncn2c1CN(C)C(=O)c1c(Cl)cccc1-2`, in assay [2], the Ratio was determined as 100.

`CN1Cc2c(C3=NCCO3)ncn2-c2ccccc2C1=O` had a concentration for half-maximal inhibition (IC50) in assay [1] of 687 nM.

Turning to `CCOC(=O)c1ncn2c1CN(CCc1ccccc1)C(=O)c1ccccc1-2`, the IC50 in assay [1] came out at 340 nM.

Take `CCOC(=O)c1ncn2c1CN(c1ccc(OC)cc1)C(=O)c1ccccc1-2`: in assay [1], the 50% inhibitory concentration (IC50) is > 1000 nM.

In assay [1], `C=CCN1Cc2c(C(=O)OCC)ncn2-c2ccccc2C1=O` had an IC50 of 157 nM.

As for `CC(=O)Nc1ncn2c1CN(C)C(=O)c1ccccc1-2`, in assay [1], the IC50 is > 1000 nM.

For `Cc1nnc(-c2ncn3c2CN(Cc2ccccc2)C(=O)c2ccccc2-3)o1`, the figures for the IC50 in assay [3] and in assay [1] were > 10000 nM and > 1000 nM, respectively.

With `CCOC(=O)c1ncn2c1CN(c1ccccc1)C(=O)c1ccccc1-2`, the IC50 in assay [1] is > 1000 nM.
